Measured values from ChEMBL document CHEMBL4392872, “Phomanolides C-F from a Phoma sp.: Meroterpenoids Generated via Hetero-Diels-Alder Reactions” (J Nat Prod, 2019).
Calls of active or inactive are those of the source. The rule behind the calls is not given here.

What was measured:
Type in all cases: functional, cell-based
HeLa [1] = assay: Cytotoxicity against human HeLa cells at 50 uM measured after 48 hrs by MTS assay
H4 [2] = assay: Cytotoxicity against human H4 cells at 50 uM measured after 48 hrs by MTS assay
SH-SY5Y [3] = assay: Cytotoxicity against human SH-SY5Y cells at 50 uM measured after 48 hrs by MTS assay
U-251 [4] = assay: Cytotoxicity against human U251 cells at 50 uM measured after 48 hrs by MTS assay
MCF7 [5] = assay: Cytotoxicity against human MCF7 cells at 50 uM measured after 48 hrs by MTS assay
HeLa [6] = assay: Cytotoxicity against human HeLa cells measured after 48 hrs by MTS assay
Procedure, shortened: (§1)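 Cells seeded at 1.0 × 10^4 per well and allowed to attach overnight. Medium then replaced with medium holding the test compound, positive control cisplatin, or 0.1% DMSO vehicle. Incubated 48 h at 37 °C, 5% CO2. MTS added and incubated 90 min at 37 °C in the dark, then OD read at 490 nm. Triplicate wells per concentration; each test run three times.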

SH-SY5Y [7] = assay: Cytotoxicity against human SH-SY5Y cells measured after 48 hrs by MTS assay; procedure, shortened: as §1
MCF7 [8] = assay: Cytotoxicity against human MCF7 cells measured after 48 hrs by MTS assay; settings: MCF7, 48 h; procedure, shortened: as §1
U-251 [9] = assay: Cytotoxicity against human U251 cells measured after 48 hrs by MTS assay; settings: U-251, 48 h; procedure, shortened: as §1
H4 [10] = assay: Cytotoxicity against human H4 cells measured after 48 hrs by MTS assay; settings: H4, 48 h; procedure, shortened: as §1

SMILES	Activity (HeLa [1])	Activity (H4 [2])	Activity (SH-SY5Y [3])	Activity (U-251 [4])	Activity (MCF7 [5])	IC50 (HeLa [6]) [µM]	IC50 (SH-SY5Y [7]) [µM]	IC50 (MCF7 [8]) [µM]	IC50 (U-251 [9]) [µM]	IC50 (H4 [10]) [µM]
CC1=CC(=O)O[C@@]23CC(=O)O[C@@]12C[C@H]1C[C@H](O)[C@@]2(C)Oc4cc(O)cc(C)c4C[C@H]2CC(C)(C)/C=C/C[C@]1(C)O3	inactive	inactive	inactive	inactive	inactive					
Cc1cc(O)cc2c1C[C@H]1CC(C)(C)/C=C/C[C@]3(C)OC4=CC(=O)O[C@]5(C)CC(=O)O[C@]45C[C@H]3C[C@H](O)[C@@]1(C)O2						50	83.5			
CC1=CC(=O)O[C@@]23CC(=O)O[C@@]12C[C@H]1C[C@H](O)[C@@]2(C)Oc4cc(O)c(=O)cc(C)c4C[C@H]2CC(C)(C)/C=C/C[C@]1(C)O3							132	68.4	38.8	44.6
CC1=CC(=O)O[C@@]23CC(=O)O[C@@]12C[C@H]1C[C@H](O)/C(C)=C\CC(C)(C)/C=C/C[C@]1(C)O3	inactive	inactive	inactive	inactive	inactive					
